The list is not random: actives were taken first. Their share in the collection is about 3%.
V-ATPase pHluor: alters yeast V-ATPase proton transport; S. cerevisiae, pHLuorin cytosolic pH fluorescence; response, % at 10 µM; actives 0.37% (n = 350,000); in the data active = response mostly above about 7.3%, no sharp cut-off; inactive = mostly below about 5.4%; note: actives read high
HIF activator: HIF pathway transcriptional activation; U2OS HRE-luciferase reporter, luminescence; normalized: DMSO 0%, desferrioxamine 100%; actives 0.32% (n = 300,000); AID 1910; activation, % at 7.5 µM (by protocol);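 active = mean activation of at least 10% of the iron chelator positive control signal, with at least half of replicates also reaching 10%; inconclusive = mean and replicate majority disagree about reaching 10%; inactive = mean and most replicates under 10%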
AI-2 QS mod: modulates the Vibrio harveyi AI-2 quorum sensing system. Vibrio harveyi JMH597 AI-2 luminescence/OD600 ratio, 9 h; active compounds read low; strain lacks LuxN and CqsS sensors; 0 = neutral-control median. activity change, % at 7.5 µM. actives 0.4% (n = 300,000). AID 2094; in the data active = activity change below about -75%, passing the limit was not always enough; inconclusive = no clear call, values can overlap the other calls;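 note: luminescence divided by OD600 gain over 9 h not by final OD600 alone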
Yeast superoxide: caloric restriction mimetics inhibiting age-related superoxide in yeast; S. cerevisiae aged cells, superoxide DHE fluorescence; active compounds read low; superoxide response (% of plate mean), % at 10 µM; actives 0.18% (n = 330,000);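 active = superoxide response under a set limit, about three screen SD below normal, cut at about 65% in these data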;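 note: yeast aged for seven days with compound at 30 °C before DHE staining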
NRP1-CendR mod: modulators of CendR peptide binding to human neuropilin-1; FAM-RPARPAR peptide binding to NRP-1, fluorescence polarization; actives 0.85% (n = 360,000); O14786; inhibition, % at 25 µM;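 active = inhibition or corrected inhibition above about 18%, plus a signal ratio from 0.5 to 1.5, limit read from the data, passing the limit was not always enough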
Target sequence (O14786 whole entry, looked up): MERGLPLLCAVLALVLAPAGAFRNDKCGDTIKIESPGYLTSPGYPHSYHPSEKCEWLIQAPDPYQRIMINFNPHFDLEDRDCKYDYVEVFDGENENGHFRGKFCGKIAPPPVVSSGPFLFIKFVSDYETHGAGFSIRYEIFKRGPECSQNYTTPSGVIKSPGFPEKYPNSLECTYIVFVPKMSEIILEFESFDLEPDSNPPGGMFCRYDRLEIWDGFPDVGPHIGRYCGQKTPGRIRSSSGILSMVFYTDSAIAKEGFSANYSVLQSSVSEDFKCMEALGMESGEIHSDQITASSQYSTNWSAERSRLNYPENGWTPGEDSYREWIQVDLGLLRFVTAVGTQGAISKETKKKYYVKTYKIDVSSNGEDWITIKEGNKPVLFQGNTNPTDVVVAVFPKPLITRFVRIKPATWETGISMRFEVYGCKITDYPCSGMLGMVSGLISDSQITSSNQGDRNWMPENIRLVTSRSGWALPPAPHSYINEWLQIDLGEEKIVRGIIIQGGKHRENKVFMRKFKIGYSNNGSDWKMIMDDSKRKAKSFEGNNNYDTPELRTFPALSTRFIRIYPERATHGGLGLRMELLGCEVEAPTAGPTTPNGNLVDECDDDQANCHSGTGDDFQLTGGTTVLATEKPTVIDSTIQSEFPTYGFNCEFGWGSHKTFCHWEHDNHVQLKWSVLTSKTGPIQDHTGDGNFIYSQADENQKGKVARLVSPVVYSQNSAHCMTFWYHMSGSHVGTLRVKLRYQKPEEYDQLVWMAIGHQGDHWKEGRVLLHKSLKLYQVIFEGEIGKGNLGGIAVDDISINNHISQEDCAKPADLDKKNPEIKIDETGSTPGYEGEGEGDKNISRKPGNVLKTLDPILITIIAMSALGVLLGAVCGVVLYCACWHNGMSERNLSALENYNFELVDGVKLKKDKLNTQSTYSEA
T cruzi inh: blocks replication of Trypanosoma cruzi. T. cruzi beta-gal in NIH3T3, luminescence, 90 h. inhibition, % (concentration not given with the values). actives 1.4% (n = 300,000). AID 1885;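 active = mean inhibition across valid replicates above about 55%, limit read from the data; inconclusive = mean below that limit but half or more replicates reach it; inactive = mean below it, under half of replicates reach it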;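 note: signal also drops with host cell toxicity which is not excluded here; higher percent means less beta-gal luminescence so fewer parasites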
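System: NIH/3T3 fibroblasts plus reporter T. cruzi. Medium: DMEM plus 2% FBS. Probe or stimulus: 5000 reporter trypomastigotes per well. Compound: single 50 nL compound addition per well in DMSO. Incubation: co-culture of at least 90 h after 3 h attachment. Detection: GalScreen β-gal luminescence, detergent lysis, 60 min. Evaluation: parasite load inhibition, %.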
Hits are given with their value; n = inactive; u = inconclusive; x = no result given.

SMILES	V-ATPase pHluor	HIF activator	AI-2 QS mod	Yeast superoxide	NRP1-CendR mod	T cruzi inh
Cc1cccc(C)c1NC(=O)CSc1nnc(C)n1CC1CCCO1 (stereo unspecified)	n	n	n	n	n	n
O=C(CC1C(=O)NCCN1C(=O)Nc1ccccc1)Nc1cccc(C(F)(F)F)c1 (stereo unspecified)	n	n	n	n	44	n
CC(C)(C)n1cnc2cc(NS(=O)(=O)c3ccccc3)ccc21	n	n	n	n	22.9	n
O=C(CCN1CCN(C/C=C/c2ccccc2)CC1)Nc1ccccc1	n	n	n	n	n	56
c1ccc(CN2CCC(N3CCN(Cc4ccc5c(c4)OCO5)CC3)CC2)cc1	n	n	n	n	n	n
CCOc1ccc(N/C(=N/c2nc(C)cc(C)n2)NC(=O)CC)cc1	n	n	n	n	n	n
Oc1cc2ccccc2cc1-c1n[nH]c(=S)n1Cc1ccco1	n	n	n	n	21	n
COc1cc(C(=O)N/N=C(\c2ccccc2)c2ccccn2)cc(OC)c1OC	n	64.3	n	n	n	55.0
C=CCN(C(=O)CSC1=NC(=O)CN1C(C)=O)c1nc(C)c(-c2ccccc2)s1	n	n	n	n	n	70
Cc1coc2c1c(C)cc1oc(=O)c(CC(=O)NCCC(=O)O)c(C)c12	n	n	n	n	20	n
O=C(N/N=C/c1ccccc1O)c1cc(=O)[nH]c2ccccc12	x	11	n	n	x	n
CCn1c2ccccc2c2cc(N=C3SC(CC(=O)Nc4ccccc4OC)C(=O)N3CCOC)ccc21 (stereo unspecified)	n	n	n	n	n	n
O=C1CCCN1CCCNC(=S)Nc1ccc(Cl)cc1Cl	n	n	n	n	39.5	n
Cc1ccc(CN2C(=O)CCC2(C)c2nnnn2-c2c(C)cccc2C)cc1 (stereo unspecified)	x	x	x	x	n	x
O=C(NCc1ccccn1)c1cccc(NS(=O)(=O)c2ccccc2)c1	n	n	x	n	n	n
CCOC(=O)CC1C(=O)NCCN1C(=O)c1c(Cl)cccc1Cl (stereo unspecified)	n	n	n	n	n	n
COc1ccc(CC(=O)NCC2CCCN(Cc3ccc(SC)cc3)C2)cc1 (stereo unspecified)	n	n	n	n	n	67.8
COc1ccccc1NCCC(=O)O	n	n	n	n	n	n
Fc1cccc(Cc2noc(CN3CCN(C4CCc5ccccc5C4)CC3)n2)c1 (stereo unspecified)	n	n	n	n	n	n
CCCc1sc(N/N=C/c2ccccn2)nc1-c1ccc(Br)cc1	n	25	n	n	n	65
CCCC(=O)Nc1ccc2c(c1)nc1n2CCOC1	n	n	n	n	n	n
COc1ccc(N(C)S(=O)(=O)c2ccc(C)cc2)c([N+](=O)[O-])c1	n	n	n	n	n	n
CC(C)N1CCc2c(sc(NC(=O)CCS(=O)(=O)c3ccccc3)c2C(N)=O)C1	n	n	n	n	25	n
COC(=O)c1ccc(C)c(NC(=O)CN2C(=O)c3ccccc3S2(=O)=O)c1	n	n	n	n	n	n
O=C1C(C=NCc2ccccn2)=C(O)c2ccccc21	n	n	n	n	n	n
SMILES	V-ATPase pHluor	HIF activator	AI-2 QS mod	Yeast superoxide	NRP1-CendR mod	T cruzi inh
Cc1nnsc1C(=O)N1CCCC(Nc2ccc(C(C)C)cc2)C1 (stereo unspecified)	n	n	n	n	n	n
COc1ccc(CN2CCCC(C(=O)c3ccc(Cl)cc3)C2)cc1Cn1cccn1 (stereo unspecified)	n	n	n	n	n	64.3
COC(=O)[C@@H]1C[C@@]2(O)[C@H](O)[C@H](O)[C@H](O)C[C@H]2N1Cc1ccc(C(F)(F)F)cc1	n	n	n	n	26.6	n
Cc1ccc(S(=O)(=O)N(C(=N)N)c2nc(N(C)C)nc(N(C)C)n2)cc1	n	n	n	n	n	55.0
CCCS(=O)(=O)c1nc(S(=O)(=O)c2ccc(C)cc2)c(N2CCCC2)s1	n	n	n	n	19	n
COc1ccc([C@H]2Cc3cc(O)cc(O)c3C(=O)O2)cc1O	n	x	x	n	n	x
COc1ccccc1NS(=O)(=O)c1cc(NC(=O)CNC(=O)c2ccccc2)ccc1C	n	n	n	n	n	n
COc1ccc(C(=O)CN2CC(C)SC2=Nc2ccc(Cl)cc2)cc1 (stereo unspecified)	n	n	n	n	n	n
CCC1=C(OC(=O)N(CC)CC)N2C(=O)OC(=NCC(=O)OC)[C@]2(C)[C@H]2C1=CC[C@H]1C(=O)N(CC)C(=O)[C@H]12	n	n	n	n	35.4	n
O=C(NC(c1ccccc1)c1ccccc1)C1CCCO1 (stereo unspecified)	n	130.5	n	n	n	n
CCOc1ccc(C(=O)OCC(=O)NCC2CCCO2)cc1 (stereo unspecified)	n	x	x	n	n	x
Cc1cc(Cl)ccc1OCC(=O)NNC(=O)C1CCCO1 (stereo unspecified)	n	n	n	n	25.1	n
CCCCCCCNC(=O)c1cc(-c2ccncc2)nc2ccccc12	n	n	n	n	n	57
Cc1ccccc1NC(=S)N(CCc1c(C)[nH]c2ccc(F)cc12)Cc1cccnc1	n	n	n	n	n	n
CCN(CC)S(=O)(=O)c1cccc(C(=O)N/N=C/c2ccccc2OCC(=O)O)c1	n	n	n	n	n	n
Fc1cccc(Cc2noc(CN3CCCN(C4Cc5ccccc5C4)CC3)n2)c1	n	n	n	n	n	57
COc1ccc(/C=C2\SC(=S)N(CCC(=O)N(CCO)Cc3ccccc3)C2=O)cc1OC	n	n	n	n	n	65
CCCCC(CC)C(=O)Nc1ncc([N+](=O)[O-])s1 (stereo unspecified)	n	n	n	n	n	81
Cc1ccc(-n2c(Cc3cccn3C)nnc2SCC(=O)N2CCN(c3ccccc3)CC2)cc1	20.3	n	n	n	n	n
CC(=O)Nc1cccc(NC(=O)c2cccc(-c3ccc(O)cc3)c2)c1	n	n	n	n	n	n
COc1ccccc1C(=O)NC(CCSC)C(=O)NCC(c1cccs1)N(C)C (stereo unspecified)	n	n	n	n	n	n
CSc1ccc(CN2CCCC(CNC(=O)c3ccc(F)cc3)C2)cc1 (stereo unspecified)	n	n	n	n	n	62.9
Cc1ccc(Nc2c(-c3ccccn3)nc3cccc(C)n23)cc1	n	56	-80	n	n	59
Cc1nnc(SCC(=O)N2CCN(S(=O)(=O)c3ccccc3)CC2)n1Cc1ccccc1	n	n	n	n	n	n
O=C(/C=C/c1ccc(S(=O)(=O)N2CCOCC2)cc1)NCc1ccccc1	n	n	n	n	n	n
C=CCn1c(O)c(N=NC(=S)Nc2ccccc2F)c2ccccc21	n	n	n	n	n	n
CCC1CCC/C1=N\NC(=O)CCC(=O)Nc1ccccc1Cl (stereo unspecified)	n	n	n	n	n	n
c1ccc2c(CNc3ccc(CNc4ncn[nH]4)cc3)cccc2c1	n	n	n	n	32	n
Cc1ccccc1NC(=O)Cn1c(C)nc2ccc(N)cc2c1=O	n	n	n	n	24	n
